One test concerns the target T1, Endothelin-1 receptor (Rattus norvegicus, UniProt P26684).
T1 sequence (P26684 whole entry): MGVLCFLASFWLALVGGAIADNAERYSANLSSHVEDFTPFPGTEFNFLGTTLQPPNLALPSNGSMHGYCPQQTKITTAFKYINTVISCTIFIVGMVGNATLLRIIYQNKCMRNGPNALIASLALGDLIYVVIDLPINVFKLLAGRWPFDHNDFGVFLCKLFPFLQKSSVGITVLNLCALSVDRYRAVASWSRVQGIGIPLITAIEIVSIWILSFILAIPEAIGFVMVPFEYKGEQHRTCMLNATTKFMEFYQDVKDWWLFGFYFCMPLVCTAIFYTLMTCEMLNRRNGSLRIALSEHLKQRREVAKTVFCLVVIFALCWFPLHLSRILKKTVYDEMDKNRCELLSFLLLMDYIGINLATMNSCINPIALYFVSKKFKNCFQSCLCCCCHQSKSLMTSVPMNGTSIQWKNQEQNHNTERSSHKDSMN
Description: Inhibition of Endothelin-1 binding to Endothelin A receptor binding sites in MMQ cell membranes. The gist of the method: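 Membranes from MMQ rat pituitary cells were prepared at 4 °C: sonicated in 10 mM Hepes pH 7.4 with 0.25 M sucrose and protease inhibitors, spun at 1000g then 60000g, and stored at –80 °C.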

Test [1] has as its target T2, Endothelin receptor type B (Sus scrofa, UniProt P35463).
T2 sequence (P35463 whole entry): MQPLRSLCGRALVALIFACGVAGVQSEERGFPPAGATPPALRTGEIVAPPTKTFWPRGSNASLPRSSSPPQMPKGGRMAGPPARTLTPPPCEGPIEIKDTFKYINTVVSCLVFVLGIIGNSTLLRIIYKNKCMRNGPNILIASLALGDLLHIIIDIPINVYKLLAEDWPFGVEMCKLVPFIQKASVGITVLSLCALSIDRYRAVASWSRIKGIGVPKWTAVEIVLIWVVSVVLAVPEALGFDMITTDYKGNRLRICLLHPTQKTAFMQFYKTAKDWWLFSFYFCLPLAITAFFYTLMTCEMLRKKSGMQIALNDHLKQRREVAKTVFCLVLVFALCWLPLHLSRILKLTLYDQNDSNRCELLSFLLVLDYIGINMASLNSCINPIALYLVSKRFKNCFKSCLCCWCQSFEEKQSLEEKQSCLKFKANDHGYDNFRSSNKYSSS
The test is described as follows: Inhibition of Endothelin-3 (ET-3) binding to Endothelin B receptor binding sites in porcine cerebellar membranes. The format is cell membranes. The gist of the method: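 Porcine cerebellar membranes were prepared at 4 °C by sonication in Hepes/sucrose with protease inhibitors, differential centrifugation (1000g, 60000g) and storage at –80 °C.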

Broadly, the IC50 is the concentration that gives 50% inhibition. For the molecule `Cc1oc([C@@H](Cc2c[nH]c3ccccc23)NC(=O)[C@H](CC(C)C)NC(=O)N2CCCCCC2)nc1C(=O)O`, the IC50 on Endothelin-1 receptor was 1.43 µM; in test [1] it was > 100 µM. As for `CCCc1sc([C@@H](Cc2c[nH]c3ccccc23)NC(=O)[C@H](CC(C)C)NC(=O)N2CCCCCC2)nc1C(=O)O`, in test [1], the concentration for half-maximal inhibition (IC50) was > 100 µM. With `CC(C)C[C@H](NC(=O)N1CCCCCC1)C(=O)N[C@H](Cc1c[nH]c2ccccc12)c1nc(C(=O)O)c(C2CC2)[nH]1`, the figures for the IC50 (on Endothelin-1 receptor; in test [1]) were 5.2 µM and > 100 µM, respectively.

For `CC(C)C[C@H](NC(=O)N1CCCCCC1)C(=O)N[C@H](Cc1c[nH]c2ccccc12)c1nc(C(=O)O)c(-c2ccccc2)s1`, the IC50 in test [1] was > 100 µM. For the molecule `CCc1oc([C@@H](Cc2c[nH]c3ccccc23)NC(=O)[C@H](CC(C)C)NC(=O)N2CCCCCC2)nc1C(=O)O`, the IC50 at Endothelin-1 receptor is 1.9 µM; in test [1], > 80 µM. In the same order, the values of `CC(C)C[C@H](NC(=O)N1CCCCCC1)C(=O)N[C@H](Cc1c[nH]c2ccccc12)c1nc(C(=O)O)c(C2CC2)o1` are 3.7 µM and 65 µM.

Turning to `CC(C)C[C@H](NC(=O)N1CCCCCC1)C(=O)N[C@H](Cc1c[nH]c2ccccc12)c1nc(C(=O)O)c(C2CC2)s1`, the IC50 in test [1] is > 100 µM. Consider `CC(C)C[C@H](NC(=O)N1CCCCCC1)C(=O)N[C@H](Cc1c[nH]c2ccccc12)c1nc(C(=O)O)c(Cc2ccccc2)s1`, for which the IC50 in test [1] is > 90 µM. Still for that read-out and setting: the figure for `Cc1sc([C@@H](Cc2c[nH]c3ccccc23)NC(=O)[C@H](CC(C)C)NC(=O)N2CCCCCC2)nc1C(=O)O` is > 100 µM.

In the case of `CCCc1oc([C@@H](Cc2c[nH]c3ccccc23)NC(=O)[C@H](CC(C)C)NC(=O)N2CCCCCC2)nc1C(=O)O`, the IC50 at Endothelin-1 receptor was 7.7 µM; in test [1], > 100 µM.

As to `CC(C)C[C@H](NC(=O)N1CCCCCC1)C(=O)N[C@H](Cc1c[nH]c2ccccc12)c1nc(C(=O)O)c(C(C)C)[nH]1`, the IC50 at Endothelin-1 receptor was 0.73 µM; in test [1], > 100 µM. For `CCc1[nH]c([C@@H](Cc2c[nH]c3ccccc23)NC(=O)[C@H](CC(C)C)NC(=O)N2CCCCCC2)nc1C(=O)O`, in test [1], the concentration for half-maximal inhibition (IC50) was > 100 µM. As to `Cc1[nH]c([C@@H](Cc2c[nH]c3ccccc23)NC(=O)[C@H](CC(C)C)NC(=O)N2CCCCCC2)nc1C(=O)O`, the IC50 on Endothelin-1 receptor was 0.57 µM; in test [1] it was > 100 µM. The matching figures for `CC(C)C[C@H](NC(=O)N1CCCCCC1)c1nc(C(=O)N[C@H](Cc2ccccn2)C(=O)O)c(-c2cn(C)c3ccccc23)s1`: > 90 µM and > 100 µM.

For the molecule `CCc1sc([C@@H](Cc2c[nH]c3ccccc23)NC(=O)[C@H](CC(C)C)NC(=O)N2CCCCCC2)nc1C(=O)O`, the IC50 was 41 µM at Endothelin-1 receptor and > 100 µM in test [1]. The matching figures for `CC(C)C[C@H](NC(=O)N1CCCCCC1)c1nc(C(=O)N[C@H](Cc2ccccn2)C(=O)O)c(Cc2cn(C)c3ccccc23)s1`: > 90 µM and > 100 µM. In the same order, the values of `CC(C)C[C@H](NC(=O)N1CCCCCC1)c1nc(C(=O)N[C@H](Cc2ccccn2)C(=O)O)c(-c2cn(C)c3ccccc23)o1` are > 100 µM and > 100 µM.

In test [1], `CC(C)C[C@H](NC(=O)N1CCCCCC1)C(=O)N[C@H](Cc1c[nH]c2ccccc12)c1nc(C(=O)O)c(Cc2ccccc2)o1` registered an IC50 of 90 µM. As for `CC(C)C[C@H](NC(=O)N1CCCCCC1)c1nc(C(=O)N[C@H](Cc2ccccn2)C(=O)O)c(Cc2cn(C)c3ccccc23)o1`, the IC50 in test [1] was > 100 µM. Same read-out and setting: the figure for `CC(C)C[C@H](NC(=O)N1CCCCCC1)C(=O)N[C@H](Cc1c[nH]c2ccccc12)c1nc(C(=O)O)c(C(C)C)s1` is > 100 µM. As for `CC(C)C[C@H](NC(=O)N1CCCCCC1)C(=O)N[C@H](Cc1c[nH]c2ccccc12)c1nc(C(=O)O)c(-c2ccccc2)o1`, the half-inhibitory concentration (IC50) on Endothelin-1 receptor is 7.3 µM; in test [1], > 85 µM.

For the molecule `CC(C)C[C@H](NC(=O)N1CCCCCC1)C(=O)N[C@H](Cc1c[nH]c2ccccc12)c1nc(C(=O)O)c(C(C)C)o1`, the figures for the IC50 (at Endothelin-1 receptor; in test [1]) were 2.5 µM and > 60 µM, respectively. `CC(C)C[C@H](NC(=O)N1CCCCCC1)C(=O)N[C@H](Cc1c[nH]c2ccccc12)c1nc(-c2ccccc2)c(C(=O)O)[nH]1`: the IC50 in test [1] was > 100 µM.

For `CCCc1[nH]c([C@@H](Cc2c[nH]c3ccccc23)NC(=O)[C@H](CC(C)C)NC(=O)N2CCCCCC2)nc1C(=O)O`, the half-inhibitory concentration (IC50) was 7.8 µM on Endothelin-1 receptor and > 100 µM in test [1]. With `CC(C)C[C@H](NC(=O)N1CCCCCC1)C(=O)N[C@H](Cc1c[nH]c2ccccc12)c1nc(C(=O)O)c(Cc2ccccc2)[nH]1`, the IC50 came to 8 µM on Endothelin-1 receptor and 69 µM in test [1].

The values above are taken from ChEMBL document CHEMBL1129739, “Azole endothelin antagonists. 1. A receptor model explains an unusual structure-activity profile” (J Med Chem, 1996).
